Legend:
[1] = tested on: Human immunodeficiency virus 1 [K103N]; experiment: Antiviral activity against HIV1 reverse transcriptase K103N mutant
[2] = tested on: Human immunodeficiency virus 1; experiment: Antiviral activity against HIV1 with reverse transcriptase Y188L mutation in MT4 cells after 5 days by MTT method; format: functional, organism-based; conditions: Human immunodeficiency virus 1, MT4, 120 h
Outline: (§1)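 MT-4 cells from the NIH AIDS Reagent Program were infected with mutant HIV-1 (K103N or Y188L, from the MRC Centralised Facility) in the presence of graded drug concentrations. Mock-infected cells were used for cytotoxicity. Viable cells were counted by MTT colorimetry at day 5 post-infection.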

[3] = tested on: Human immunodeficiency virus 1; experiment: Antiviral activity against wild type HIV1 NL4-3 in MT4 cells after 5 days by MTT method; format: functional, organism-based; conditions: Human immunodeficiency virus 1, NL4-3, MT4, 120 h
Outline: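 MT-4 lymphoid cells, infected with HIV-1 or mock-infected (for cytotoxicity), held with a range of drug concentrations; viable cells scored at day 5 post-infection by tetrazolium (MTT) colorimetry.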

[4] = tested on: Human immunodeficiency virus type 1 reverse transcriptase (Human immunodeficiency virus 1), Q72547 [Y181I]; experiment: Antiviral activity against HIV1 reverse transcriptase Y181I mutant
[5] = tested on: Human immunodeficiency virus 1; experiment: Antiviral activity against HIV1 with reverse transcriptase Y181C mutation in MT4 cells after 5 days by MTT method; format: functional, organism-based; conditions: Human immunodeficiency virus 1, MT4, 120 h
[6] = tested on: Human immunodeficiency virus 1; experiment: Antiviral activity against HIV1 with reverse transcriptase K103N mutation in MT4 cells after 5 days by MTT method; format: functional, organism-based; conditions: Human immunodeficiency virus 1, MT4, 120 h; outline: as §1
[7] = target: Human immunodeficiency virus type 1 reverse transcriptase (Human immunodeficiency virus 1) (UniProt Q72547); experiment: Antiviral activity against wild type HIV1 reverse transcriptase
[8] = tested on: Human immunodeficiency virus 1; experiment: Antiviral activity against HIV1 with reverse transcriptase IRLL98 mutation in MT4 cells after 5 days by MTT method relative to wild type NL4-3; format: functional

| Compound | ID50 [1] | EC50 [2] | EC50 [3] | ID50 [4] | EC50 [5] | EC50 [6] | ID50 [7] | Fold change [8] |
| --- | --- | --- | --- | --- | --- | --- | --- | --- |
| COc1ccc(/C=C/CSc2nc(C(C)c3c(Cl)cccc3Cl)c(C)c(=O)[nH]2)cc1 (stereo not given) | > 20 µM | 1260 nM | 9 nM | > 20 µM | 3.6 µM | 2.47 µM | 0.018 µM | – |
| Cc1c(Cc2c(F)cccc2F)nc(SC/C=C/c2ccc([N+](=O)[O-])cc2)[nH]c1=O | > 20 µM | > 11600 nM | 260 nM | > 20 µM | > 11.7 µM | > 11.7 µM | 11.9 µM | – |
| COc1ccc(/C=C/CSc2nc(Cc3c(F)cccc3F)c(C)c(=O)[nH]2)cc1 | > 20 µM | > 3930 nM | 43 nM | > 20 µM | > 3.93 µM | > 3.93 µM | 0.25 µM | – |
| Cc1c(C(C)c2c(F)cccc2F)nc(SCc2ccc(C#N)cc2)[nH]c1=O (stereo not given) | 0.7 µM | 680 nM | 7.8 nM | > 20 µM | 1.55 µM | 0.73 µM | 0.01 µM | – |
| COc1ccc(CSc2nc(C(C)c3c(F)cccc3F)c(C)c(=O)[nH]2)cc1 (stereo not given) | 45 µM | 950 nM | 0.025 nM | > 20 µM | 0.3 µM | 0.55 µM | 0.003 µM | – |
| COc1ccc(CSc2nc(Cc3ccc(C#N)cc3)c(C)c(=O)[nH]2)cc1 | > 20 µM | > 66300 nM | 20300 nM | > 20 µM | > 66.3 µM | > 66.3 µM | > 20 µM | – |
| Cc1ccnc2c1NC(=O)c1cccnc1N2C1CC1 [NEVIRAPINE] | – | – | – | – | – | – | – | 144 |
| Cc1c(Cc2ccc(C#N)cc2)nc(SCc2ccc([N+](=O)[O-])cc2)[nH]c1=O | > 20 µM | > 26400 nM | > 26400 nM | > 20 µM | > 26.4 µM | > 26.4 µM | > 20 µM | – |
| COc1ccc(COCCSc2nc(Cc3c(F)cccc3F)c(C)c(=O)[nH]2)cc1 | > 20 µM | > 55900 nM | 1200 nM | > 20 µM | > 55.9 µM | > 55.9 µM | 0.197 µM | – |
| CCc1c(Cc2c(Cl)cccc2Cl)nc(SCc2ccc(OC)cc2)[nH]c1=O | 7.6 µM | > 57500 nM | 2.2 nM | > 20 µM | 0.83 µM | 6.99 µM | 0.032 µM | – |
| Cc1c(Cc2c(Cl)cccc2Cl)nc(S/C=C/c2ccc(F)cc2)[nH]c1=O | > 20 µM | > 59400 nM | > 59400 nM | > 20 µM | > 59.4 µM | 11.9 µM | > 20 µM | – |
| CCc1c(C(C)c2c(F)cccc2F)nc(SC/C=C/c2ccc([N+](=O)[O-])cc2)[nH]c1=O (stereo not given) | > 20 µM | 1940 nM | 0.4 nM | > 20 µM | > 5.75 µM | > 5.75 µM | 0.009 µM | – |
| COc1ccc(COCCSc2nc(C(C)c3c(Cl)cccc3Cl)c(C)c(=O)[nH]2)cc1 (stereo not given) | 57.3 µM | 2500 nM | 63 nM | > 20 µM | 8.98 µM | 6.47 µM | 0.022 µM | – |

— ChEMBL document CHEMBL1138362, “Dihydro-alkylthio-benzyl-oxopyrimidines as inhibitors of reverse transcriptase: synthesis and rationalization of the biological data on both wild-type enzyme and relevant clinical mutants” (J Med Chem, 2007)
